Results collected from several papers.
Protocols differ between the studies behind these lines.
PDGFRA T674I: Platelet-derived growth factor receptor alpha (PDGFRA, Homo sapiens, UniProt P16234, T674I)
PDGFRA: Platelet-derived growth factor receptor alpha (PDGFRA, Homo sapiens, UniProt P16234)
PDGFRA V561D: Platelet-derived growth factor receptor alpha (PDGFRA, Homo sapiens, UniProt P16234, V561D)
PDGFRA D842V: Platelet-derived growth factor receptor alpha (PDGFRA, Homo sapiens, UniProt P16234, D842V)

| target | observed | action | method | tested at | quantity | value | Compound |
| --- | --- | --- | --- | --- | --- | --- | --- |
| PDGFRA T674I | enzyme activity | inhibitor | – | 0.1 µM | inhibition | -0.2% | CC/C(=N\NC(=O)NCc1cccc(O)c1)c1ccc(O)c(C)c1O |
| PDGFRA | enzyme activity | inhibitor | – | 5 µM | remaining activity | 95.2% | O=C(Nc1cnn(-c2csc(C(=O)NC3COC3)c2)c1)Nc1ccccc1Cl |
| PDGFRA | enzyme activity | inhibitor | – | 1 µM | activity vs control | 92% | COc1cc(/C=C/C(=O)CC(=O)/C=C/c2ccc(O)c(OC)c2)ccc1O |
| PDGFRA V561D | enzyme activity | inhibitor | – | 1 µM | inhibition | 86% | COc1cc(-c2cc(-c3ccc(N4CCNCC4)cc3)cnc2N)cc(OC)c1OC |
| PDGFRA | enzyme activity | inhibitor | radiometric | 1 µM | remaining activity | 60% | COc1cc(Nc2cnc(C#N)c(O[C@H](C)CN(C)C)n2)ncc1-c1cnn(C)c1 |
| PDGFRA T674I | enzyme activity | inhibitor | – | 1 µM | inhibition | 9% | COc1cc2ncnc(Nc3ccc(Oc4ccccc4)c(C)c3C)c2cc1OC |
| PDGFRA | enzyme activity | inhibitor | – | 10 µM | remaining activity | 89% | CCCOc1ccc(OC)c(F)c1C(=O)c1ccc(C(=O)N[C@@H]2CNC[C@H]2NC(=O)c2ccc3[nH]ncc3c2)cc1 |
| PDGFRA | enzyme activity | inhibitor | – | 1 µM | activity vs control | 4% | Cc1ccc(C(=O)NCc2ccsc2)cc1C#Cc1cn(C(C)C)c2ncnc(N)c12 |
| PDGFRA | cell-free assay | – | competition with immobilised ligand | 1 µM | remaining binding | 83% | C[C@@H]1CN(c2cc(-c3nn(C)c4ccc(OC5(C)CC5)cc34)ncn2)C[C@H](C)O1 |
| PDGFRA V561D | enzyme activity | inhibitor | – | 10 µM | remaining activity | 0% | Cc1ccc(NC(=O)c2ccc(C)c(C(F)(F)F)c2)cc1C#Cc1nn(C2CCC(O)CC2)c2ncnc(N)c12 (centres unmarked) |
| PDGFRA | cell-free assay | – | competition with immobilised ligand | 1 µM | remaining binding | 100% | CC(=O)C1=C(C)N(c2cccc(C(F)(F)F)c2)C(=O)N[C@@H]1c1ccc(C#N)nc1 |
| PDGFRA D842V | enzyme activity | inhibitor | – | 10 µM | inhibition | 99% | CNC(=O)c1cc(Oc2ccc(NC(=O)Nc3ccc(Cl)c(C(F)(F)F)c3)cc2)ccn1 |
| PDGFRA D842V | enzyme activity | inhibitor | radiometric | 1 µM | remaining activity | 104% | Cc1cnc(NC2CCOCC2)nc1-n1cnc(C(=O)NC(CN)c2cc(F)cc(Cl)c2)c1 (centres unmarked) |
| PDGFRA | cell-free assay | – | – | 0.5 µM | remaining signal | 10.9% | CCN(CC)CCNC(=O)c1c(C)[nH]c(/C=C2\C(=O)Nc3ccc(F)cc32)c1C |
| PDGFRA | cell-free assay | – | competition with immobilised ligand | 1 µM | remaining binding | 80% | NS(=O)(=O)c1cc(NC(=O)Cc2ccccc2)ccc1Oc1cccc(Cl)c1 |
| PDGFRA D842V | enzyme activity | inhibitor | – | 0.1 µM | activity vs control | 28% | Cc1cc(NC(=O)c2cccc3cc(-c4cccc5[nH]nc(N)c45)ccc23)ccc1F |
| PDGFRA V561D | enzyme activity | inhibitor | radiometric | 1 µM | inhibition | 101% | CNC(=O)c1cc2c(Oc3ccc(NC(=O)C4(C(=O)Nc5ccc(F)cc5)CC4)cc3)ccnc2cc1OC |
| PDGFRA | cell-free assay | – | competition with immobilised ligand | 1 µM | remaining binding | 78% | CCC(=N\O)/C(C)=C/c1ccc(F)cc1 |
| PDGFRA | cell-free assay | inhibitor | – | 0.5 µM | remaining signal | 13.9% | Cc1ccc(Nc2nccc(N(C)c3ccc4c(C)n(C)nc4c3)n2)cc1S(N)(=O)=O |
| PDGFRA | cell-free assay | – | competition with immobilised ligand | 1 µM | remaining binding | 100% | C[C@H](c1ccc(F)cc1)N(Cc1cccc(C(=O)O)c1)C(=O)c1cnc2ccccc2c1 |
| PDGFRA | enzyme activity | inhibitor | radiometric | 5 µM | activity vs control | 49% | FC(F)(F)Oc1cccc(-c2cnc3ccc(-c4ccncc4)nn23)c1 |
| PDGFRA | cell-free assay | – | competition with immobilised ligand | 1 µM | remaining binding | 97% | N#CC1(c2ccccn2)CCN(Cc2cc(C(=O)N3CCCC3)c(=O)n3ccccc23)CC1 |
| PDGFRA | enzyme activity | inhibitor | – | 1 µM | remaining activity | 44.5% | CC(C)(O)[C@H]1CC[C@H](Nc2ccc3ncc(-c4cccc(C(F)(F)F)c4)n3n2)CC1 |
